From ChEMBL document CHEMBL1255409, “In vitro activity of ceftaroline against 623 diverse strains of anaerobic bacteria” (2010)
≈ marks a conversion by molar mass, not a printed value.

Key:
Bacteroides caccae = test: Antimicrobial activity against Bacteroides caccae under anaerobic conditions after 44 hrs by CLSI-M11-47 protocol based agar dilution method; type: functional
In short: (§1)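 Reference agar dilution per CLSI M11-A7 with plates made on test day. Clinical isolates were stored at −70°C in 20% skim milk, subcultured twice, and 48-h cell paste was suspended in brucella broth to 0.5 McFarland. About 10^5 CFU/spot was applied with a Steers replicator. Plates were incubated 44 h at 37°C anaerobically. MIC was the lowest concentration giving complete inhibition or marked growth reduction versus the drug-free control.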

[1] = test system: Parabacteroides distasonis; test: Antimicrobial activity against Bacteroides distasonis under anaerobic conditions after 44 hrs by CLSI-M11-47 protocol based agar dilution method; type: functional; in short: as §1
Prevotella buccae = test: Antimicrobial activity against Prevotella buccae under anaerobic conditions after 44 hrs by CLSI-M11-47 protocol based agar dilution method; type: functional; details: Segatella buccae
In short: (§2)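 Clinical isolates were stored at −70°C in 20% skim milk and identified phenotypically or by partial 16S rRNA sequencing. Each strain was subcultured twice from frozen stock. Cell paste from 48-h cultures was suspended in brucella broth to a 0.5 McFarland standard. About 10^5 CFU per spot were applied by Steers replicator to agar dilution plates prepared on the day of testing. Plates were incubated 44 h at 37°C in an anaerobic chamber. MIC was taken as the lowest concentration giving complete inhibition or marked reduction of growth versus the drug-free control.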

Prevotella intermedia = test: Antimicrobial activity against Prevotella intermedia under anaerobic conditions after 44 hrs by CLSI-M11-47 protocol based agar dilution method; type: functional; in short: as §2
Hoylesella loescheii = test: Antimicrobial activity against Prevotella loescheii under anaerobic conditions after 44 hrs by CLSI-M11-47 protocol based agar dilution method; type: functional; in short: as §2
Prevotella oris = test: Antimicrobial activity against Prevotella oris under anaerobic conditions after 44 hrs by CLSI-M11-47 protocol based agar dilution method; type: functional; details: Segatella oris; in short: as §2
Veillonella = test: Antimicrobial activity against Veillonella spp. under anaerobic conditions after 44 hrs by CLSI-M11-47 protocol based agar dilution method; type: functional; in short: as §2
Parvimonas micra = test: Antimicrobial activity against Parvimonas micra under anaerobic conditions after 44 hrs by CLSI-M11-47 protocol based agar dilution method; type: functional; in short: as §2
[2] = test system: Anaerococcus lactolyticus; test: Antimicrobial activity against Anaerococcus lactolyticus under anaerobic conditions after 44 hrs by CLSI-M11-47 protocol based agar dilution method; type: functional; in short: as §1
Anaerococcus murdochii = test: Antimicrobial activity against Anaerococcus murdochii under anaerobic conditions after 44 hrs by CLSI-M11-47 protocol based agar dilution method; type: functional; in short: as §1
Anaerococcus octavius = test: Antimicrobial activity against Anaerococcus octavius under anaerobic conditions after 44 hrs by CLSI-M11-47 protocol based agar dilution method; type: functional; in short: as §1
Anaerococcus vaginalis = test: Antimicrobial activity against Anaerococcus vaginalis under anaerobic conditions after 44 hrs by CLSI-M11-47 protocol based agar dilution method; type: functional; in short: as §1
Anaerococcus = test: Antimicrobial activity against Anaerococcus sp. under anaerobic conditions after 44 hrs by CLSI-M11-47 protocol based agar dilution method; type: functional; in short: as §1
Peptoniphilus harei = test: Antimicrobial activity against Peptoniphilus harei under anaerobic conditions after 44 hrs by CLSI-M11-47 protocol based agar dilution method; type: functional; in short: as §2
Peptoniphilus lacrimalis = test: Antimicrobial activity against Peptoniphilus lacrimalis under anaerobic conditions after 44 hrs by CLSI-M11-47 protocol based agar dilution method; type: functional; in short: as §2
Schaalia meyeri = test: Antimicrobial activity against Actinomyces meyeri under anaerobic conditions after 44 hrs by CLSI-M11-47 protocol based agar dilution method; type: functional; in short: as §1
[3] = test system: Actinomyces neuii subsp. anitratus; test: Antimicrobial activity against Actinomyces neuii subsp. anitratus under anaerobic conditions after 44 hrs by CLSI-M11-47 protocol based agar dilution method; type: functional, Winkia neuii subsp. anitrata; details: Winkia neuii; in short: as §1
Schaalia odontolytica = test: Antimicrobial activity against Actinomyces odontolyticus under anaerobic conditions after 44 hrs by CLSI-M11-47 protocol based agar dilution method; type: functional; in short: as §1
Actinomyces turicensis = test: Antimicrobial activity against Actinomyces turicensis under anaerobic conditions after 44 hrs by CLSI-M11-47 protocol based agar dilution method; type: functional; details: Schaalia turicensis; in short: as §1
Cutibacterium acnes = test: Antimicrobial activity against Propionibacterium acnes under anaerobic conditions after 44 hrs by CLSI-M11-47 protocol based agar dilution method; type: functional; in short: as §2
Propionibacterium avidum = test: Antimicrobial activity against Propionibacterium avidum under anaerobic conditions after 44 hrs by CLSI-M11-47 protocol based agar dilution method; type: functional; details: Cutibacterium avidum; in short: as §2
Eubacterium saburreum = test: Antimicrobial activity against Eubacterium saburreum under anaerobic conditions after 44 hrs by CLSI-M11-47 protocol based agar dilution method; type: functional; details: Lachnoanaerobaculum saburreum; in short: as §1
Mogibacterium timidum = test: Antimicrobial activity against Mogibacterium timidum under anaerobic conditions after 44 hrs by CLSI-M11-47 protocol based agar dilution method; type: functional; in short: as §2
[Clostridium] innocuum = Antimicrobial activity against Clostridium […] under anaerobic conditions after 44 hrs by CLSI-M11-47 protocol based agar dilution method; type: functional; in short: as §1
Clostridium aldenense = test: Antimicrobial activity against Clostridium aldenense under anaerobic conditions after 44 hrs by CLSI-M11-47 protocol based agar dilution method; type: functional; details: Enterocloster aldenensis; in short: as §1
Clostridium bolteae = test: Antimicrobial activity against Clostridium bolteae under anaerobic conditions after 44 hrs by CLSI-M11-47 protocol based agar dilution method; type: functional; details: Enterocloster bolteae; in short: as §1
Clostridium hathewayi = test: Antimicrobial activity against Clostridium hathewayi under anaerobic conditions after 44 hrs by CLSI-M11-47 protocol based agar dilution method; type: functional; details: Hungatella hathewayi; in short: as §1
Clostridium baratii = test: Antimicrobial activity against Clostridium baratii under anaerobic conditions after 44 hrs by CLSI-M11-47 protocol based agar dilution method; type: functional
Clostridium butyricum = test: Antimicrobial activity against Clostridium butyricum under anaerobic conditions after 44 hrs by CLSI-M11-47 protocol based agar dilution method; type: functional
Clostridium glycolicum = test: Antimicrobial activity against Clostridium glycolicum under anaerobic conditions after 44 hrs by CLSI-M11-47 protocol based agar dilution method; type: functional; details: Terrisporobacter glycolicus; in short: as §1
Clostridium hylemonae = test: Antimicrobial activity against Clostridium hylemonae under anaerobic conditions after 44 hrs by CLSI-M11-47 protocol based agar dilution method; type: functional; in short: as §1
Lacrimispora sphenoides = test: Antimicrobial activity against Clostridium sphenoides under anaerobic conditions after 44 hrs by CLSI-M11-47 protocol based agar dilution method; type: functional; in short: as §1

CCC[C@@H]1C[C@@H](C(=O)N[C@@H]([C@H]2O[C@H](SC)[C@H](O)[C@@H](O)[C@H]2O)[C@H](C)Cl)N(C)C1 [CLINDAMYCIN]
MIC50 (Bacteroides caccae): 4 µg/mL (≈ 9.41 µM) | MIC90 (Bacteroides caccae): > 128 µg/mL | MIC50 [1]: 4 µg/mL (≈ 9.41 µM) | MIC90 [1]: > 128 µg/mL | MIC50 (Prevotella buccae): ≤ 0.03 µg/mL | MIC90 (Prevotella buccae): > 128 µg/mL | MIC50 (Prevotella intermedia): ≤ 0.03 µg/mL | MIC90 (Prevotella intermedia): 16 µg/mL (≈ 37.6 µM) | MIC50 (Hoylesella loescheii): ≤ 0.03 µg/mL | MIC90 (Hoylesella loescheii): 128 µg/mL (≈ 301 µM) | MIC50 (Prevotella oris): ≤ 0.03 µg/mL | MIC90 (Prevotella oris): 128 µg/mL (≈ 301 µM) | MIC50 (Veillonella): 0.125 µg/mL (≈ 0.294 µM) | MIC90 (Veillonella): 128 µg/mL (≈ 301 µM) | MIC50 (Parvimonas micra): 0.25 µg/mL (≈ 0.588 µM) | MIC90 (Parvimonas micra): 16 µg/mL (≈ 37.6 µM) | MIC50 [2]: 0.125 µg/mL (≈ 0.294 µM) | MIC90 [2]: 64 µg/mL (≈ 151 µM) | MIC50 (Anaerococcus murdochii): 0.125 µg/mL (≈ 0.294 µM) | MIC90 (Anaerococcus murdochii): 64 µg/mL (≈ 151 µM) | MIC50 (Anaerococcus octavius): 0.125 µg/mL (≈ 0.294 µM) | MIC90 (Anaerococcus octavius): 64 µg/mL (≈ 151 µM) | MIC50 (Anaerococcus vaginalis): 0.125 µg/mL (≈ 0.294 µM) | MIC90 (Anaerococcus vaginalis): 64 µg/mL (≈ 151 µM) | MIC50 (Anaerococcus): 0.125 µg/mL (≈ 0.294 µM) | MIC90 (Anaerococcus): 64 µg/mL (≈ 151 µM) | MIC50 (Peptoniphilus harei): 0.125 µg/mL (≈ 0.294 µM) | MIC90 (Peptoniphilus harei): 64 µg/mL (≈ 151 µM) | MIC50 (Peptoniphilus lacrimalis): 0.125 µg/mL (≈ 0.294 µM) | MIC90 (Peptoniphilus lacrimalis): 64 µg/mL (≈ 151 µM) | MIC50 (Schaalia meyeri): 0.06 µg/mL (≈ 0.141 µM) | MIC90 (Schaalia meyeri): 128 µg/mL (≈ 301 µM) | MIC50 [3]: 0.06 µg/mL (≈ 0.141 µM) | MIC90 [3]: 128 µg/mL (≈ 301 µM) | MIC50 (Schaalia odontolytica): 0.06 µg/mL (≈ 0.141 µM) | MIC90 (Schaalia odontolytica): 128 µg/mL (≈ 301 µM) | MIC50 (Actinomyces turicensis): 0.06 µg/mL (≈ 0.141 µM) | MIC90 (Actinomyces turicensis): 128 µg/mL (≈ 301 µM) | MIC50 (Cutibacterium acnes): 0.125 µg/mL (≈ 0.294 µM) | MIC90 (Cutibacterium acnes): 0.125 µg/mL (≈ 0.294 µM) | MIC50 (Propionibacterium avidum): 0.25 µg/mL (≈ 0.588 µM) | MIC90 (Propionibacterium avidum): 0.25 µg/mL (≈ 0.588 µM) | MIC50 (Eubacterium saburreum): 0.06 µg/mL (≈ 0.141 µM) | MIC90 (Eubacterium saburreum): 2 µg/mL (≈ 4.71 µM) | MIC50 (Mogibacterium timidum): 0.06 µg/mL (≈ 0.141 µM) | MIC90 (Mogibacterium timidum): 2 µg/mL (≈ 4.71 µM) | MIC50 ([Clostridium] innocuum): 0.5 µg/mL (≈ 1.18 µM) | MIC90 ([Clostridium] innocuum): > 128 µg/mL | MIC50 (Clostridium aldenense): 0.5 µg/mL (≈ 1.18 µM) | MIC90 (Clostridium aldenense): 2 µg/mL (≈ 4.71 µM) | MIC50 (Clostridium bolteae): 0.5 µg/mL (≈ 1.18 µM) | MIC90 (Clostridium bolteae): 2 µg/mL (≈ 4.71 µM) | MIC50 (Clostridium hathewayi): 0.5 µg/mL (≈ 1.18 µM) | MIC90 (Clostridium hathewayi): 2 µg/mL (≈ 4.71 µM) | MIC50 (Clostridium baratii): 2 µg/mL (≈ 4.71 µM) | MIC90 (Clostridium baratii): 128 µg/mL (≈ 301 µM) | MIC50 (Clostridium butyricum): 2 µg/mL (≈ 4.71 µM) | MIC90 (Clostridium butyricum): 128 µg/mL (≈ 301 µM) | MIC50 (Clostridium glycolicum): 2 µg/mL (≈ 4.71 µM) | MIC90 (Clostridium glycolicum): 128 µg/mL (≈ 301 µM) | MIC50 (Clostridium hylemonae): 2 µg/mL (≈ 4.71 µM) | MIC90 (Clostridium hylemonae): 128 µg/mL (≈ 301 µM) | MIC50 (Lacrimispora sphenoides): 2 µg/mL (≈ 4.71 µM) | MIC90 (Lacrimispora sphenoides): 128 µg/mL (≈ 301 µM)
